The source of these data is ChEMBL document CHEMBL5236545, “Discovery of Potent and Brain-Penetrant Tau Tubulin Kinase 1 (TTBK1) Inhibitors that Lower Tau Phosphorylation In Vivo” (J Med Chem, 2021).

Each structure is given as a SMILES string. In brackets after ≈: the same amount, converted by molar mass. Some results are limits rather than exact numbers.

Data set [1] is described as follows: Stability of the compound at pH 7.4 by UHPLC-MS/MS analysis. It is filed as physicochemical. As to conditions: buffer; call rule not given here.
The nature of data set [2]: Intrinsic clearance in human liver microsomes at 1 uM incubated upto 40 mins. It is filed as ADME, Microsome. The settings on record: read-out: CLH.
The nature of data set [3]: Intrinsic clearance in rat liver microsomes at 1 uM incubated upto 40 mins. Type of data set: ADME, Microsome. The settings on record: read-out: CLH.
Data set [4] can be described thus: Unbound brain-to-plasma concentration ratio in rat at 1 mg/kg,iv administered for 4 hrs. Type of data set: ADME, organism-based. As to conditions: brain and plasma (unbound), read-out: K(p,uu,brain).
Data set [5] can be described thus: Volume of distribution at steady state in mouse at 1 mg/kg,iv administered for 4 hrs. It is filed as ADME, organism-based. As to conditions: in vivo, read-out: Vdss.
The nature of data set [6]: Clearance in mouse at 1 mg/kg,iv administered for 4 hrs. It is filed as ADME, organism-based. As to conditions: in vivo.
The nature of data set [7]: Half life in rat at 1 mg/kg,iv administered for 4 hrs. Type of data set: ADME, organism-based. The settings on record: in vivo.
The nature of data set [8]: Clearance in rat at 1 mg/kg,iv administered for 4 hrs. It is filed as ADME, organism-based. The settings on record: in vivo.
Data set [9] is described as follows: Solubility of compound. Type of data set: physicochemical.
Data set [10] can be described thus: Half life in mouse at 1 mg/kg,iv administered for 4 hrs. It is filed as ADME, organism-based. As to conditions: in vivo.
The nature of data set [11]: Volume of distribution at steady state in rat at 1 mg/kg,iv administered for 4 hrs. It is filed as ADME, organism-based. As to conditions: in vivo, read-out: Vdss.
A short description of data set [12]: Drug concentration in rat brain at 80 mg/kg,ip administered for 24 hr by LC-MS/MS analysis. It is filed as ADME, organism-based. The settings on record: in vivo. The method, boiled down: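 Post-natal day 10 rats given 80 mg/kg I.P.; groups sacrificed 0.5−24 h after dosing. Cortical samples from each hemisphere taken for brain drug concentration and tau phosphorylation.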

Data set [13] can be described thus: Dissociation constant, pKa of compound. It is filed as physicochemical.

In data set [1], `CC(C)(O)C#Cc1cc2c(ccn2-c2ccnc(N)n2)cc1F` showed a Stability of 100%. Also, the CLint scaled at 1 µM in [2] amounted to 21 mL/min/kg; in data set [3], 69 mL/min/kg.
As to `CC(C)(O)C#Cc1cc2c(cn1)c(C1CC1)cn2-c1ccnc(N)n1`, the CLint scaled at 1 µM in data set [2] stood at 10 mL/min/kg; in data set [3] it was 374 mL/min/kg.
Take `CC[C@](C)(O)C#Cc1cc2c(ccn2-c2cc(OC)nc(N)n2)cn1`: the Kp uu at 4 h in data set [4] was 0.32. Besides, the Vd stood at 0.474 L/kg in data set [5] and 4.87 L/kg in data set [11]. In addition, the clearance in data set [6] was determined as 67 mL/min/kg; in data set [8], 62 mL/min/kg. Besides, the CLint scaled at 1 µM was determined as 16 mL/min/kg in [2] and 219 mL/min/kg in data set [3]. The figures for the half-life in [7] and in data set [10] were 216 min and 6 min, respectively. The compound also had a solubility in data set [9] of 45 µg/mL (≈ 133 µM). Besides, the Drug uptake entry in data set [12] is reported as “Not Active”.
`CC[C@](C)(O)C#Cc1cc2c(ccn2-c2ccnc(N)n2)cn1` registered a Stability in [1] of 99.7%. Further, the Kp uu at 4 h in data set [4] is 0.1. Also, the CLint scaled at 1 µM is 11 mL/min/kg in data set [2] and 155 mL/min/kg in data set [3]. Also, the half-life in [7] was 216 min. The clearance in data set [8] is 64 mL/min/kg. The compound also displayed a solubility in data set [9] of 44 µg/mL (≈ 143 µM). The Vd in [11] stood at 2.17 L/kg.
As to `CN1CCC[C@@H](c2cn(-c3ccnc(N)n3)c3cc(C#CC(C)(C)O)ncc23)C1`, the Stability in data set [1] stood at 99.3%. Besides, the CLint scaled at 1 µM in data set [2] is less than 5 mL/min/kg; in data set [3], less than 11 mL/min/kg.
With `CC(C)(O)C#Cc1cc2c(cn1)c(C1CCOCC1)cn2-c1ccnc(N)n1`, the CLint scaled at 1 µM in data set [2] was determined as 6 mL/min/kg; in [3] it was 38 mL/min/kg.
In the case of `COc1nc(C#CC(C)(C)O)cc2c1ccn2-c1ccnc(N)n1`, the CLint scaled at 1 µM in data set [2] was determined as 10 mL/min/kg; in data set [3], 62 mL/min/kg.
In the case of `CC(C)(O)C#Cc1cc2c(cn1)CCN2c1ccnc(N)n1`, the Stability in [1] was found to be 82.7%. The results for the CLint scaled at 1 µM in [2] and in data set [3] were less than 5 mL/min/kg and 24 mL/min/kg, respectively. The same compound displayed a pKa in data set [13] of 7.4.
With `CC[C@](C)(O)C#Cc1cc2c(cn1)cnn2-c1ccnc(N)n1`, the Stability in data set [1] is listed as 99.9%. Also, the Kp uu at 4 h in [4] is 0.08. The figures for the CLint scaled at 1 µM in data set [2] and in [3] were less than 5 mL/min/kg and 36 mL/min/kg, respectively. This compound also gave a half-life in [7] of 258 min. Moreover, the clearance in [8] is 17 mL/min/kg. The amount in solution in [9] (solubility) came to 46 µg/mL (≈ 149 µM). The Vd in [11] came out at 2.48 L/kg.
For `COc1cc2ccn(-c3ccnc(N)n3)c2cc1C#CC(C)(C)O`, the CLint scaled at 1 µM in [2] was 31 mL/min/kg; in data set [3], 56 mL/min/kg.
Regarding `CC(C)(O)C#Cc1cc2c(ccn2-c2ccnc(N)n2)c(N2CCOCC2)n1`, the CLint scaled at 1 µM was less than 5 mL/min/kg in data set [2] and 42 mL/min/kg in data set [3].
Consider `CC(C)(O)C#Cc1cc2c(ccn2-c2ccnc(N)n2)cn1`, for which the CLint scaled at 1 µM in data set [2] turned out to be 19 mL/min/kg; in [3], 42 mL/min/kg. In data set [13], this compound returned a pKa of 5.7.
As for `Cn1nc(-c2ccnc(N)n2)c2cc(C#CC(C)(C)O)ccc21`, in data set [1], the Stability is 100%.
Turning to `CC(C)(O)C#Cc1cc2c(cn1)cnn2-c1ccnc(N)n1`, the CLint scaled at 1 µM in data set [2] is less than 5 mL/min/kg; in data set [3], 27 mL/min/kg. The pKa in data set [13] was 4.9.
